# Results taken from ChEMBL document CHEMBL1649372, “Discovery of highly potent agents against influenza A virus” (Eur J Med Chem, 2011).
# The source made the active and inactive calls. The calls are words filed in the database; no cut-off is given here.
# System: Influenza A virus
# Assay: Antiviral activity against amantadine-sensitive Influenza A virus A/Hong Kong/8/68 (H3N2) infected in MDCK cells assessed as host cell survival after 72 hrs by CCK8 method
# Format: functional, organism-based
# Method in brief: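 Compounds added with TPCK and 0.3% BSA and preincubated 30 min at 37 °C. Cells then infected with about 0.01 MOI A/Hong Kong/8/68 (H3N2) and incubated 72 h at 37 °C in 5% CO2. CCK-8 reagent then added to read host cell survival.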
row,SMILES,IC50 [µM]
1,Cc1ccc(/C=N/[C@@H]2C[C@@H]3C[C@H]([C@H]2C)C3(C)C)cc1,13.9
2,C[C@@H]1[C@H]2C[C@@H](C[C@H]1NC1CCCCC1)C2(C)C,43.7
3,C[C@@H]1[C@H]2C[C@@H](C[C@H]1NCc1ccc(F)cc1)C2(C)C,> 200
4,C[C@@H]1[C@H]2C[C@@H](C[C@H]1/N=C/c1ccccc1O)C2(C)C,20.3
5,C[C@@H]1[C@H]2C[C@@H](C[C@H]1NCc1ccc(O)cc1)C2(C)C,> 200
6,C[C@@H]1[C@H]2C[C@@H](C[C@H]1/N=C/c1ccccc1)C2(C)C,7.78
7,CN[C@@H]1C[C@@H]2C[C@H]([C@H]1C)C2(C)C,23.5
8,C[C@@H]1[C@H]2C[C@@H](C[C@H]1/N=C/c1ccc(O)cc1)C2(C)C,0.088
9,C[C@@H]1[C@H]2C[C@@H](C[C@H]1/N=C/c1cccc(O)c1)C2(C)C,5.99
10,C[C@@H]1[C@H]2C[C@@H](C[C@H]1NCC1CC1)C2(C)C,28.5
11,NC12CC3CC(CC(C3)C1)C2 [AMANTADINE],21.1
12,C[C@@H]1[C@H]2C[C@@H](C[C@H]1/N=C/c1ccc(N(C)C)cc1)C2(C)C,38.4
13,CCN[C@@H]1C[C@@H]2C[C@H]([C@H]1C)C2(C)C,> 200
14,CC(C)N[C@@H]1C[C@@H]2C[C@H]([C@H]1C)C2(C)C,> 200
15,C[C@@H]1[C@H]2C[C@@H](C[C@H]1/N=C/c1ccc(F)cc1)C2(C)C,16.3

# System: Influenza A virus
# Assay: Antiviral activity against amantadine-sensitive Influenza A virus A/Hong Kong/8/68 (H3N2) infected in MDCK cells at 0.01 to 10 uM after 2 to 3 days by crystal violet staining by plaque reduction assay
# Format: functional, organism-based
# Method in brief: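 MDCK monolayer infected with 0.01 MOI A/Hong Kong/8/68 for 1 h at 37 °C. Inoculum removed and cells washed twice with PBS, then overlaid with 1% agar DMEM containing test agent. Plaque formation scored.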
row,SMILES,Activity
1,C[C@@H]1[C@H]2C[C@@H](C[C@H]1/N=C/c1ccc(O)cc1)C2(C)C,Active

# System: Influenza A virus
# Assay: Ratio of compound IC50 to amantadine IC50 for Influenza A virus A/Hong Kong/8/68 (H3N2)
# Format: functional
row,SMILES,Ratio IC50
1,C[C@@H]1[C@H]2C[C@@H](C[C@H]1/N=C/c1ccc(O)cc1)C2(C)C,240
